# Rows were chosen to be rich in hits. Some 2.2% of all compounds tested hit in one or more screens of this group.
# SUMO1-SIM PPI: SUMO1-SIM interaction modulation; P63165; SUMO1 binding to a labelled peptide, TR-FRET, 1 h; inhibition, % at 20 µM; hit rate 0.33% among 360,000; in the data active = inhibition above about 37%
# STEP block: STEP (human) phosphatase inhibition. P54829. recombinant STEP, OMFP fluorogenic substrate, fluorescence. inhibition, % at 20 µM. hit rate 0.25% among 360,000;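 active = inhibition at 20 µM, scaled per plate between control wells, above about 37%, limit read from the data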
#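 System: STEP (striatal-enriched tyrosine phosphatase) enzyme, cell-free; medium: Bis-Tris pH 6.0 buffer with DTT, detergent; dosing: 20 µM, 1% DMSO; times: reaction 20 min, ambient temperature; detection: fluorescence, 480/540 nm; read-out basis: normalized % inhibition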
# Scp1 inh: Scp-1 (human) phosphatase inhibition; Q9GZU7; Recombinant Scp1, phosphopeptide, malachite green phosphate absorbance; inhibition, % at 20 µM; hit rate 0.88% among 340,000;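 active = inhibition above about 50% at 20 µM, limit read from the data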
#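 Material – SCP-1 phosphatase catalytic domain, residues 76-261 · Buffer or medium – Acidic Tris acetate buffer with magnesium and detergent · Also added – Phospho 17-mer peptide substrate · Compound – single 20 µM dose, 1% DMSO · Times – 45 min room-temperature reaction, 5 min colour, 30 min stabiliser · Technique – Phosphate-binding colour reagent, absorbance read at 630 nm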
# LMPTP block: LMPTP (human) inhibition; P24666; inhibition, % at 20 µM; recombinant LMPTP-A, OMFP fluorogenic substrate, fluorescence intensity; hit rate 0.22% among 360,000; AID 651560;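 active = compounds that cut the enzyme signal by at least half of the control window in the single-dose screen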
#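 Assay system: LMPTP-A, protein tyrosine phosphatase of low molecular weight / Medium: pH 6.0 Bis-Tris buffer with DTT and Triton X-100 / Schedule: 50 min enzyme reaction at room temperature, protected from light / Measured by: endpoint fluorescence intensity from OMFP dephosphorylation / Read-out basis: % inhibition relative to no-enzyme and uninhibited control wells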
# DNMT1 inh: DNMT1 (human) enzyme inhibition. P26358. DNMT1 molecular beacon, Hinp1I cleavage, fluorescence. inhibition (reported as % activation of signal), % at 10 µM. hit rate 0.83% among 360,000. AID 588458; in the data active = inhibition above about 50%
# GRK2 aptamer HTS: blocks RNA aptamer binding to human GRK2 | P25098 | bead flow cytometry, FAM-aptamer displacement from GRK2 | inhibition of aptamer binding, % at 10 µM | hit rate 0.59% among 330,000;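 active = inhibition of aptamer binding above 40%, roughly 3 SD of noise, on plates passing a quality check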;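 note: median bead fluorescence of bound FAM aptamer so fluorescent compounds give negative values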
# Target sequence (P25098 whole entry, looked up): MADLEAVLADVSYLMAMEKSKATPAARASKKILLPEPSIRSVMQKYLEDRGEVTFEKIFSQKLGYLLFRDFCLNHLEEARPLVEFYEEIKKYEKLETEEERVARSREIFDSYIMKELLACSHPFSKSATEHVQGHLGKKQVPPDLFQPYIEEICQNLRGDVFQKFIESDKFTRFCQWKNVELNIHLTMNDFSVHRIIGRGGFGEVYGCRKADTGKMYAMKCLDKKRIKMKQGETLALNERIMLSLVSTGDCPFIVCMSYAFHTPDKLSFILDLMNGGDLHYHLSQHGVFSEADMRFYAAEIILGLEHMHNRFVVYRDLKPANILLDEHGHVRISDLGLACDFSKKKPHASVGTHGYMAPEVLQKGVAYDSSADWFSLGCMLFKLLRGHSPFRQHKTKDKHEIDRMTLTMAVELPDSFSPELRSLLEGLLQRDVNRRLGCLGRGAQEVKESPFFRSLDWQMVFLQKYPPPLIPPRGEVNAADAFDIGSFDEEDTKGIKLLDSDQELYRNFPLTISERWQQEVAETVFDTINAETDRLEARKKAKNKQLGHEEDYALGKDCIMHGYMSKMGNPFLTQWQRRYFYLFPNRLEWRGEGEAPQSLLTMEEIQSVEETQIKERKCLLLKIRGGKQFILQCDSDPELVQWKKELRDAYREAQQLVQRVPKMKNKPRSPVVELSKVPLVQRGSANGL
# GRK2 CP1: human GRK2 inhibition confirmation, cherry pick 1. shares compounds with GRK2 aptamer HTS. bead-bound GRK2, FAM-aptamer displacement, flow cytometry. aptamer displacement, % at 10 µM. hit rate 4% among 2,000. AID 504451;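 active = aptamer displacement above 40%, near three times the noise of non-fluorescent compounds, on plates passing quality checks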;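 note: negative values mostly reflect intrinsic compound fluorescence rather than true enhancement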
# Aptamer quench SP: counter-screen for GRK2 aptamer inhibitors: fluorescent aptamer quenchers | shares compounds with GRK2 aptamer HTS | Carboxyfluorescein RNA aptamer on beads, flow cytometry quenching; hits give low values | fluorescence response (% of DMSO), % at 10 µM | 2,000 tested, under 10 active;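 active = compounds that quench the bead-bound fluorescent RNA probe, cutting fluorescence to under half of the solvent control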;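 note: counterscreen run without GRK2 so only probe quenching by compound is measured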
# GRK2 CP2: confirmation of human GRK2 inhibitors binding RNA aptamer site | shares compounds with GRK2 aptamer HTS | 360 tested, under 10 active | inhibition of aptamer binding, % at 10 µM | AID 504782 | bead-bound GRK2, FAM-aptamer displacement, flow cytometry;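 active = inhibition of aptamer binding above 40%, about triple the noise seen with nonglowing compounds, on plates passing quality control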;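 note: negative values mostly come from compounds that fluoresce themselves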
# FAM quench SP: quenches fluorescent RNA aptamer, GRK2 hit artifact; shares compounds with GRK2 aptamer HTS; carboxyfluorescein RNA aptamer beads, flow cytometry quenching; hits give low values; fluorescence response vs DMSO, % at 10 µM; 360 tested, under 10 active;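 active = response vs DMSO under 50%, meaning signal dropped by over half, treated as fluorescence quencher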;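 note: labelled aptamer on streptavidin beads without GRK2 as a quench counter-screen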
# A number is an active result; n = inactive; x = no result given.
SMILES,SUMO1-SIM PPI,STEP block,Scp1 inh,LMPTP block,DNMT1 inh,GRK2 aptamer HTS,GRK2 CP1,Aptamer quench SP,others
CCCCCC(=O)NC(NC(=S)N1CCOCC1)C(Cl)(Cl)Cl (stereo unspecified),n,n,n,n,n,n,x,x,
COc1ccc(C(=O)CCC(=O)N2CCN(c3cc(C)ccc3C)CC2)cc1,n,n,n,n,n,87.0,n,n,
Nc1ncnc2c1ncn2[C@@H]1O[C@H](C(=O)NCc2ccc(OC(F)(F)F)cc2)[C@@H](O)[C@H]1O,n,n,x,n,n,x,x,x,
CC(=O)c1cccc(NC(=O)CN2C(=O)NC3(CCCCCCC3)C2=O)c1,n,n,n,n,n,100,n,n,
O=C(CCS(=O)(=O)c1ccc(Br)cc1)Nc1ccc(Cl)cc1F,n,n,n,n,n,n,x,x,
CCn1c(=N)n(CC(=O)c2ccc(Br)s2)c2ccccc21,n,n,n,n,n,n,x,x,
O=C(NCCc1ccc(F)cc1)c1cccc2c1C(=O)c1ccc(N3CCC(Cc4ccccc4)CC3)cc1S2(=O)=O,n,n,n,n,n,n,n,n,
C/C(=C\C(=O)c1ccc(C)cc1)Nc1cccc(O)c1,n,n,n,n,n,n,n,n,
Cc1cc2nc(-c3cccnc3SCC(=O)NCc3ccco3)[nH]c2cc1C,n,n,n,n,n,n,x,x,
O=C(Nc1nnc(-c2ccccc2)o1)c1ccc(Cl)cc1,n,n,n,n,n,n,x,x,
COc1ccc(NC(=O)CSc2nncn2C)c([N+](=O)[O-])c1,n,n,n,n,n,51,n,n,
CCc1nc2c(OCC3COc4ccccc4O3)cccn2c1N(C)C(=O)c1ccccc1F (stereo unspecified),n,n,x,n,n,x,x,x,
COc1ccc(C(=O)NCc2nnc(SCC(=O)Nc3cc(C)on3)o2)cc1OC,n,n,n,n,n,n,x,x,
O=C(Nc1ccc([N+](=O)[O-])cc1Cl)c1cccc([N+](=O)[O-])c1,n,n,x,n,n,x,x,x,
CCN(C(=O)c1cc2c(=O)[nH]c3ccc(C)cc3c2s1)c1ccccc1C,n,n,n,n,n,n,x,x,
Cc1ccccc1C(=O)Nc1ccc(Br)cn1,n,n,n,n,n,n,x,x,
COc1ccc2c(c1)C(CC(C)=O)N(c1ccc(-c3cccs3)cc1)C(c1ccsc1)=C2 (stereo unspecified),n,x,x,n,x,x,x,x,
O=[N+]([O-])c1ccc2nc(-c3ccc(Cl)cc3)[nH]c2c1,n,n,n,n,n,n,x,x,
CC1CC(C)CN(C(=O)c2cn(C)c3ccc(S(=O)(=O)N(C)C)cc3c2=O)C1 (stereo unspecified),n,n,n,n,n,86.0,n,n,
N#Cc1ccc(C(=O)N2CCC3CC2c2cc(N4CCCCC4)ccc23)cc1 (stereo unspecified),n,n,x,n,n,x,x,x,
O=C(O)c1ccc(-c2nc(-c3ccc(Cl)cc3Cl)cs2)cc1,n,n,n,n,n,n,x,x,
NC(CO)C(O)c1ccc([N+](=O)[O-])cc1 (stereo unspecified),n,n,n,n,n,98.0,n,n,
Cc1ccc(S(=O)(=O)Nc2cc(Cl)c(O)c3ncccc23)cc1,n,n,n,n,n,55,x,x,GRK2 CP2=n;FAM quench SP=n
Cc1ccc(N2CCCC2=O)cc1S(=O)(=O)N1CCOCC1,n,n,n,n,n,n,x,x,
COc1ccccc1CN1CC(C(=O)NCCc2ccccc2Cl)CCC1=O (stereo unspecified),n,n,n,n,n,76,n,n,
SMILES,SUMO1-SIM PPI,STEP block,Scp1 inh,LMPTP block,DNMT1 inh,GRK2 aptamer HTS,GRK2 CP1,Aptamer quench SP,others
O=C1c2ccccc2C(c2nnnn2Cc2ccccc2)N1C1CC1 (stereo unspecified),n,x,x,n,x,x,x,x,
CCN(CC(=O)Nc1c(F)cccc1F)C(=O)c1cc2ccccc2oc1=O,n,n,n,n,n,100.0,n,n,
COc1ccc(-c2[nH][nH]c(=O)c2NC(=O)c2ccccn2)cc1,n,n,x,n,n,x,x,x,
CCC1CC(C(=O)Nc2ccccc2)C(=O)O1 (stereo unspecified),n,n,n,n,n,69.0,n,n,
CSc1nc(C)c(C(=O)C[n+]2ccccc2)cc1C#N,n,n,n,n,n,94,n,n,
Cc1cc(OCC(=O)NCC2CCC(C(=O)O)CC2)c2c(C)c(Cc3ccccc3)c(=O)oc2c1 (stereo unspecified),n,n,n,n,n,n,x,x,
O=C(NCc1cccs1)c1ccc2nc([C@@H]3O[C@H](CO)[C@H](O)[C@H](O)[C@H]3O)[nH]c2c1,n,n,x,n,n,x,x,x,
O=C(c1cccc(F)c1)N1CCN(c2cccc(C(F)(F)F)c2)CC1,n,n,n,n,n,60,n,n,
COc1ccc2c(c1)CCc1c(C(=O)NCCCn3ccnc3)noc1-2,n,n,n,n,n,51.0,n,n,
COc1cc(C)ccc1S(=O)(=O)NC(=O)C1(C)CCN1C(=O)Cc1ccccc1Cl (stereo unspecified),n,n,x,n,n,x,x,x,
COc1ccc(-c2nc(C#N)c(NCCN(C)C)o2)cc1,n,n,n,n,n,49,n,n,
COc1cc(C(=O)NCc2nnc(SCC(=O)Nc3cc(C)on3)o2)cc(OC)c1OC,n,n,n,n,n,74.0,n,n,
Cc1ccc(CNc2ncnc3ccc(-c4ccoc4C)cc23)o1,n,n,x,n,n,x,x,x,
Cc1cccc(NC(=O)c2ncn3c2C(=O)N[C@H](C)C3)c1,n,n,x,n,n,x,x,x,

# Source: PubChem BioAssay
